Assays:
Mus musculus [1] = experiment: Inhibition of arachidonic acid (AA)-induced mouse ear edema after pretreatment with compound (1 h before AA) at a drug concentration of 30 umol/kg po.; assay type: functional
Procedure, shortened: (§1)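 Mice dosed orally at 30 µmol/kg, 1 h before arachidonic acid applied to ear; edema read 1 h after AA (2 h post-dose). Percent inhibition of edema formation calculated versus provoked untreated controls; maximal attainable inhibition in model 80%.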

Phosphodiesterase 3 = Phosphodiesterase 3 (Homo sapiens, UniProt Q14432+Q13370); experiment: Inhibition of dual cGMP-inhibited phosphodiesterase 3 (PDE3) was determined in homogenates from human platelets.
Procedure, shortened: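 Enzyme source: homogenates of human platelets. Values as pIC50 (−log IC50), mean of two independent determinations each run in triplicate.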

Phosphodiesterase 4 = Phosphodiesterase 4 (Homo sapiens, UniProt P27815+Q08499+Q07343+Q08493); experiment: inhibition of cAMP-specific phosphodiesterase 4 (PDE4) was determined in cytosol from human neutrophils; assay type: protein assay
Procedure, shortened: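 Enzyme source: cytosol of human neutrophils. Values as pIC50 (−log IC50), mean of two independent determinations each run in triplicate.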

Mus musculus [2] = experiment: In vivo inhibition of arachidonic acid induced mouse ear edema 1 hr after pretreatment with 30 umol/kg peroral dose; assay type: functional; conditions: po; procedure, shortened: as §1

SMILES: COc1ccc(C2=NN(CCCCOc3ccc(C4=NNC(=O)CC4C)cc3)C(=O)C3CC=CCC23)cc1OC (stereo not drawn)
- inhibition in vivo at 30 µmol/kg (Mus musculus [1]): 32%
- Log IC50 (Phosphodiesterase 3): -7.1
- Log IC50 (Phosphodiesterase 4): -8.7

SMILES: COc1ccc(C2=NN(c3ccc(-c4ccc(O)nn4)cc3)C(=O)C3CC=CCC23)cc1OC (stereo not drawn)
- inhibition in vivo at 30 µmol/kg (Mus musculus [1]): 8%
- Log IC50 (Phosphodiesterase 3): -5.4
- Log IC50 (Phosphodiesterase 4): -8.1

SMILES: COc1ccc([C@]2(C#N)CC[C@@H](C(=O)O)CC2)cc1OC1CCCC1 [CILOMILAST]
- inhibition in vivo at 30 µmol/kg (Mus musculus [1]): 33%
- Log IC50 (Phosphodiesterase 3): < -5

SMILES: COc1ccc(C2=NN(CC(=O)Nc3ccc(-c4ccc(O)nn4)cc3)C(=O)C3CC=CCC23)cc1OC (stereo not drawn)
- inhibition in vivo at 30 µmol/kg (Mus musculus [1]): 31%
- Log IC50 (Phosphodiesterase 3): -5.9
- Log IC50 (Phosphodiesterase 4): -8.1

SMILES: CC1(C)C(=O)Nc2ccc(-c3ccc(O)nn3)cc21
- Log IC50 (Phosphodiesterase 3): -6.9

SMILES: COc1ccc(C2=NN(c3ccc(C4=NNC(=O)CC4C)cc3)C(=O)C3CC=CCC23)cc1OC1CCCC1 (stereo not drawn)
- inhibition in vivo at 30 µmol/kg (Mus musculus [1]): 18%
- Log IC50 (Phosphodiesterase 3): -6.3
- Log IC50 (Phosphodiesterase 4): -7.8

SMILES: COc1ccc(C2=NN(c3ccc(C4=NNC(=O)CC4C)cc3)C(=O)C3CC=CCC23)cc1OC (stereo not drawn)
- inhibition in vivo at 30 µmol/kg (Mus musculus [1]): 34%
- Log IC50 (Phosphodiesterase 3): -6.7
- Log IC50 (Phosphodiesterase 4): -8.4

SMILES: CC1CC(=O)NN=C1c1ccc(-n2cnc3c2CCCC3)cc1 (stereo not drawn) [TETRAHYDROBENXIMIDAZOLE]
- Log IC50 (Phosphodiesterase 3): -6.3

SMILES: COc1ccc(C2=NN(CCCCC(=O)Nc3ccc(-c4ccc(O)nn4)cc3)C(=O)C3CC=CCC23)cc1OC (stereo not drawn)
- inhibition in vivo at 30 µmol/kg (Mus musculus [1]): 27%
- Log IC50 (Phosphodiesterase 3): -6.1
- Log IC50 (Phosphodiesterase 4): -8.2

SMILES: COc1ccc(C2=NN(CCCCC(=O)Nc3ccc(C4=NNC(=O)CC4C)cc3)C(=O)C3CC=CCC23)cc1OC (stereo not drawn)
- inhibition in vivo at 30 µmol/kg (Mus musculus [1]): 26%
- Log IC50 (Phosphodiesterase 3): -7
- Log IC50 (Phosphodiesterase 4): -8.2

SMILES: COc1ccc(C2=NN(c3ccccc3)C(=O)C3CC=CCC23)cc1OC (stereo not drawn)
- Log IC50 (Phosphodiesterase 3): < -5
- inhibition in vivo at 30 µmol/kg (Mus musculus [2]): 13%
- Log IC50 (Phosphodiesterase 4): -7.9

SMILES: COc1ccc(C2=NN(CC(=O)Nc3cccc(C4=NNC(=O)CC4C)c3)C(=O)C3CC=CCC23)cc1OC (stereo not drawn)
- Log IC50 (Phosphodiesterase 3): -5.8
- Log IC50 (Phosphodiesterase 4): -8.4

SMILES: COc1ccc(C2=NN(c3ccccc3)C(=O)C3CC=CCC23)cc1Cl (stereo not drawn)
- Log IC50 (Phosphodiesterase 3): < -5
- Log IC50 (Phosphodiesterase 4): -7.1

SMILES: CCOc1ccc(C2=NN(CCCCOc3ccc(C4=NNC(=O)CC4C)cc3)C(=O)C3CC=CCC23)cc1OCC (stereo not drawn)
- inhibition in vivo at 30 µmol/kg (Mus musculus [1]): 46%
- Log IC50 (Phosphodiesterase 3): -6.7
- Log IC50 (Phosphodiesterase 4): -8.6

SMILES: COc1ccc(C2=NN(CCCCOc3ccc(C4=NNC(=O)CC4C)cc3)C(=O)C3CC=CCC23)cc1Cl (stereo not drawn)
- inhibition in vivo at 30 µmol/kg (Mus musculus [1]): 47%
- Log IC50 (Phosphodiesterase 3): -7.5
- Log IC50 (Phosphodiesterase 4): -7.8

SMILES: CC1CC(=O)NN=C1c1ccc2c(c1)C(C)(C)C(=O)N2 (stereo not drawn)
- Log IC50 (Phosphodiesterase 3): -7.9

SMILES: CCOc1ccc(C2=NN(c3ccc(C4=NNC(=O)CC4C)cc3)C(=O)C3CC=CCC23)cc1OCC (stereo not drawn)
- inhibition in vivo at 30 µmol/kg (Mus musculus [1]): 42%
- Log IC50 (Phosphodiesterase 3): -6.6
- Log IC50 (Phosphodiesterase 4): -8.1

SMILES: COc1ccc(C2=NN(CC(=O)Nc3ccc(C4=NNC(=O)CC4C)cc3)C(=O)C3CC=CCC23)cc1OC (stereo not drawn)
- inhibition in vivo at 30 µmol/kg (Mus musculus [1]): 13%
- Log IC50 (Phosphodiesterase 3): -6.7
- Log IC50 (Phosphodiesterase 4): -8.4

SMILES: COc1ccc(C2=NN(c3ccc(C4=NNC(=O)CC4C)cc3)C(=O)C3CC=CCC23)cc1Cl (stereo not drawn)
- inhibition in vivo at 30 µmol/kg (Mus musculus [1]): 35%
- Log IC50 (Phosphodiesterase 3): -7.1
- Log IC50 (Phosphodiesterase 4): -7

SMILES: COc1ccc(C2=NN(c3ccccc3)C(=O)C3CC=CCC23)cc1OC1CCCC1 (stereo not drawn)
- Log IC50 (Phosphodiesterase 3): < -5
- Log IC50 (Phosphodiesterase 4): -7.8

SMILES: COc1cc(-c2ccc(=O)[nH]n2)ccc1OC(F)F [ZARDAVERINE]
- inhibition in vivo at 30 µmol/kg (Mus musculus [1]): 22%

SMILES: CCOc1ccc(C2=NN(c3ccccc3)C(=O)C3CC=CCC23)cc1OCC (stereo not drawn)
- Log IC50 (Phosphodiesterase 3): < -5
- Log IC50 (Phosphodiesterase 4): -7.7

Reference: ChEMBL document CHEMBL1145041, “Synthesis and structure-activity relationships of cis-tetrahydrophthalazinone/pyridazinone hybrids: a novel series of potent dual PDE3/PDE4 inhibitory agents” (J Med Chem, 2003)
